According to ChEMBL document CHEMBL1123757, “Selective thromboxane synthetase inhibitors and antihypertensive agents. New derivatives of 4-hydrazino-5H-pyridazino[4,5-b]indole, 4-hydrazinopyridazino[4,5-a]indole, and related compounds” (J Med Chem, 1987):

Columns and labels:
Homo sapiens [1] = species on record: Homo sapiens; assay: In vitro inhibition of platelet aggregation induced by adrenaline at 10e-5 M; format: functional
How it was run: (§1)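 Human venous blood anticoagulated with 3.8% sodium citrate (1:9). PRP from centrifugation at 800 rpm for 10 min at room temperature. Count adjusted with PPP to […]. Compound in saline with 10% ethylene glycol is added to PRP and incubated at 37 °C before the agonist. Agonists: ADP 2×10^-5 M, AA 0.6 mM, PGH2 2.8 μM, adrenaline 0.6 μM. Born absorbance aggregometry; n = 5.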

Rattus norvegicus [2] = assay: Percent fall in systolic blood pressure, directly measured on carotid (iv on the jugular vein) of spontaneously hypertensive rats at 1 mg/kg after 120 minutes; format: functional, Artery
How it was run: (§2)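 Anesthetized (sodium pentobarbital, 70 mg/kg) male and female Okamoto SHR, 8 weeks old, 300–350 g. Given iv into the jugular vein in normal saline. Arterial pressure and cardiac rhythm are recorded directly from the carotid by polygraph at set times after dosing. Each is expressed as percent change from the pre-dose control value.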

[3] = Effect on PGI-2 release from rat aortic tissue at a final concentration of 10e -4 for an incubation time of 35 minutes; format: functional
How it was run: (§3)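 Female Wistar rats (200–220 g) received heparin 200 IU/kg ip and were killed 10 min later. Aortic pieces of about 25 mm² were washed in ice-cold oxygenated Krebs–Henseleit buffer, then incubated in 1 mL buffer at 37 °C. Compound at 10^-4 M final was added 10 min before tissue transfer. PGI2 release was read as antiaggregatory activity of the incubate on ADP (2×10^-6 M)-induced human PRP aggregation and by 6-keto-PGF1α RIA. n = 4.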

Rattus norvegicus [4] = assay: Antihypertensive activity in spontaneously hypertensive rats (SHR) measured by percentage fall in arterial pressure (AP) at 25 mg/kg administered intraperitoneally at 24 h; format: functional, Artery; settings: route intraperitoneal
How it was run: (§4)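 Unanesthetized Okamoto-strain SHR, male and female, 8 weeks old, 300–350 g, systolic pressure ≥190 mmHg, heart rate 400–650 beats/min; five animals per dose. Given ip at 2.5 mL/kg, dissolved or suspended in normal saline or saline with 0.2% (carboxymethyl)cellulose and 1.0% Tween 80. Tail AP and CR recorded by mechanical transduction at set times; reported as percentage fall from control.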

Rattus norvegicus [5] = assay: Percent fall in systolic blood pressure, directly measured on carotid (iv on the jugular vein) of spontaneously hypertensive rats at 1 mg/kg after 15 minutes; format: functional, Artery; how it was run: as §2
Rattus norvegicus [6] = assay: Percent fall in systolic blood pressure, directly measured on carotid (iv on the jugular vein) of spontaneously hypertensive rats at 1 mg/kg after 30 minutes; format: functional, Artery; how it was run: as §2
Rattus norvegicus [7] = assay: Antihypertensive activity in spontaneously hypertensive rats (SHR) measured by percentage fall in arterial pressure (AP) at 25 mg/kg administered intraperitoneally at 3 h; format: functional, Artery; settings: route intraperitoneal; how it was run: as §4
Homo sapiens [8] = species on record: Homo sapiens; assay: In vitro inhibition of platelet aggregation induced by ADP-II (PRP incubated for 60 minutes at 37 degree C) at 10e-5 M; format: functional; settings: 1 h; how it was run: as §1
Rattus norvegicus [9] = assay: Antihypertensive activity in spontaneously hypertensive rats (SHR) measured by percentage fall in arterial pressure (AP) at 1 mg/kg administered intraperitoneally at 3 h; format: functional, Artery; settings: route intraperitoneal; how it was run: as §4
Rattus norvegicus [10] = assay: Antihypertensive activity in spontaneously hypertensive rats (SHR) measured by percentage fall in cardiac rhythm (CR) at 1 mg/kg administered intraperitoneally at 1 h; format: functional, Heart; settings: route intraperitoneal; how it was run: as §4
Cavia porcellus [11] = assay: Ex vivo inhibition of platelet aggregation induced by AA at 100 mg/kg; format: functional
How it was run: (§5)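 Fasted male or female guinea pigs (250–300 g, five per group) dosed orally in normal saline or saline with 0.2% (carboxymethyl)cellulose/1.0% Tween 80; controls given vehicle. Under ether, cardiac blood collected into 3.8% citrate. PRP adjusted to […] and aggregation induced by ADP (second wave) or AA, read by absorbance aggregometry. PGE2 and TXB2 measured by RIA.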

Rattus norvegicus [12] = assay: Antihypertensive activity in spontaneously hypertensive rats (SHR) measured by percentage fall in arterial pressure (AP) at 25 mg/kg administered perorally at 24 h; format: functional, Artery; settings: route oral
How it was run: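 Oral dosing at 2.5 mL/kg to unanesthetized male and female Okamoto-strain SHR (8 weeks old, 300–350 g, systolic pressure ≥190 mmHg, heart rate 400–650 beats/min), five per dose. Vehicle was normal saline or saline with 0.2% (carboxymethyl)cellulose and 1.0% Tween 80. AP measured on the tail by mechanical transduction at set times; expressed as percentage fall from control.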

[13] = Effect on PGI-2 release from rat aortic tissue at a final concentration of 10e -4 for an incubation time of 30 minutes; format: functional; how it was run: as §3
Rattus norvegicus [14] = assay: Percent increase in cardiac rhythm, directly measured on carotid (iv on the jugular vein) of spontaneously hypertensive rats at 1 mg/kg after 30 minutes; format: functional, Heart; how it was run: as §2
Cavia porcellus [15] = assay: Ex vivo inhibition of platelet aggregation induced by ADP-II at 100 mg/kg; format: functional; how it was run: as §5
Rattus norvegicus [16] = assay: Antihypertensive activity in spontaneously hypertensive rats (SHR) measured by percentage fall in cardiac rhythm (CR) at 25 mg/kg administered intraperitoneally at 3 h; format: functional, Heart; settings: route intraperitoneal; how it was run: as §4
Rattus norvegicus [17] = assay: Antihypertensive activity in spontaneously hypertensive rats (SHR) measured by percentage fall in cardiac rhythm (CR) at 25 mg/kg administered intraperitoneally at 24 h; format: functional, Heart; settings: route intraperitoneal; how it was run: as §4
Rattus norvegicus [18] = assay: Antihypertensive activity in spontaneously hypertensive rats (SHR) measured by percentage fall in arterial pressure (AP) at 5 mg/kg administered intraperitoneally at 5 h; format: functional, Artery; settings: route intraperitoneal; how it was run: as §4
Rattus norvegicus [19] = assay: Antihypertensive activity in spontaneously hypertensive rats (SHR) measured by percentage fall in arterial pressure (AP) at 5 mg/kg administered intraperitoneally at 3 h; format: functional, Artery; settings: route intraperitoneal; how it was run: as §4
Rattus norvegicus [20] = assay: Antihypertensive activity in spontaneously hypertensive rats (SHR) measured by percentage fall in arterial pressure (AP) at 25 mg/kg administered intraperitoneally at 5 h; format: functional, Artery; settings: route intraperitoneal; how it was run: as §4
Homo sapiens [21] = species on record: Homo sapiens; assay: In vitro inhibition of platelet aggregation induced by DD (PRP incubated for 5 minutes at 37 degree C) at 10e-5 M; format: functional; how it was run: as §1
Rattus norvegicus [22] = assay: Antihypertensive activity in spontaneously hypertensive rats (SHR) measured by percentage fall in arterial pressure (AP) at 25 mg/kg administered intraperitoneally at 1 h; format: functional, Artery; settings: route intraperitoneal; how it was run: as §4
[23] = Acute toxicity in mice was expressed as lethal dose; format: organism-based; settings: mouse, in vivo
How it was run: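 Swiss male mice, 20 ± 2 g, dosed ip at four or more dose levels. LD50 calculated 7 days after drug administration by probit analysis (Miller and Tainter).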

Rattus norvegicus [24] = assay: Antihypertensive activity in spontaneously hypertensive rats (SHR) measured by percentage fall in cardiac rhythm (CR) at 25 mg/kg administered perorally at 5 h; format: functional, Heart; settings: route oral
How it was run: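 Conscious SHR (Okamoto strain), 8 weeks old, male and female, 300–350 g, systolic BP ≥190 mmHg, CR 400–650 beats/min. Given ip or po at 2.5 mL/kg in normal saline or saline with 0.2% (carboxymethyl)cellulose and 1.0% Tween 80. Tail AP and CR recorded by mechanical transduction at 1, 3, 5 and 24 h, five animals per dose. Effect expressed as % fall versus control.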

Rattus norvegicus [25] = assay: Percent fall in systolic blood pressure, directly measured on carotid (iv on the jugular vein) of spontaneously hypertensive rats at 1 mg/kg after 60 minutes; format: functional, Artery; how it was run: as §2

COc1ccc2[nH]c3c(NN)nncc3c2c1.Cl
inhibition at 10 µM (Homo sapiens [1]): 100% | Decrease in blood pressure (Rattus norvegicus [2]): 40% | Inhibition [3]: 25% | Decrease in AP (Rattus norvegicus [4]): 10% | Decrease in blood pressure (Rattus norvegicus [5]): 40% | Decrease in blood pressure (Rattus norvegicus [6]): 40% | Decrease in AP (Rattus norvegicus [7]): 57% | inhibition at 10 µM (Homo sapiens [8]): 100% | Decrease in AP (Rattus norvegicus [9]): 5% | Decrease in CR (Rattus norvegicus [10]): 9% | inhibition in vivo at 100 mg/kg (Cavia porcellus [11]): 100% | Decrease in AP (Rattus norvegicus [12]): 15% | Inhibition [13]: 35% | Increase (Rattus norvegicus [14]): 12% | inhibition in vivo at 100 mg/kg (Cavia porcellus [15]): 100% | Decrease in CR (Rattus norvegicus [16]): 19% | Decrease in CR (Rattus norvegicus [17]): 38% | Decrease in AP (Rattus norvegicus [18]): 26% | Decrease in AP (Rattus norvegicus [19]): 35% | Decrease in AP (Rattus norvegicus [20]): 50% | inhibition at 10 µM (Homo sapiens [21]): 100% | Decrease in AP (Rattus norvegicus [22]): 58% | LD50 [23]: 225 mg/kg | Decrease in CR (Rattus norvegicus [24]): -14% | Decrease in blood pressure (Rattus norvegicus [25]): 60%
